Shown are actives, neighbours in structure and some others; about 0.74% of the full set was active somewhere.
ARFGAP1 inh: inhibits rat ARF GTPase activating protein 1 | Q62848 | Arfgap1-stimulated ARF1 GTP hydrolysis, GDP FP detection | inhibition, % at 16.5 µM | 360,000 tested, 0.26% active | AID 651572;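 active = inhibition above a per-plate limit, mean inhibition of low control wells plus 3 SD, cut at about 25% in these data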;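 also: 0% = DMSO wells with enzyme and 100% = wells lacking Arfgap1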
Target sequence (Q62848 1-136 limits assumed): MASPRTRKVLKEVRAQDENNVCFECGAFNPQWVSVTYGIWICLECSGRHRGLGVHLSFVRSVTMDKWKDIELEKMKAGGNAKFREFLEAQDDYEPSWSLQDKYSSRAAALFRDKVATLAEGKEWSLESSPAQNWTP
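Assay system: purified rat His6-Arfgap1 residues 1-136 (GAP domain); Reagent: human Δ17 ARF1 bound to GTP; Dosing: 16.5 µM single point, 1.26% DMSO; Times: GTP hydrolysis reaction 2 h at 25 °C; Signal: FP, GDP Alexa 633 tracer displaced from anti-GDP antibody, 620/688 nm; Measure: % inhibition from polarization.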
Tn7 DDE FP: DD(E)-Tn7 binding inhibition, primary FP screen. FP displacement of FITC-Tn7 peptide from fibrin DD(E); 0% = median of compound wells per plate. P02675. 370,000 tested, 0.13% active. inhibition, % at 8.3 µM. AID 720508;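 active = inhibition above the mean of compounds falling within the control limits plus 3 SD of them, cut at about 14% in these data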;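 also: 0% = plate median of compound wells and 100% = 10 µM Aha-Tn7 peptide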
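Assay system: Human fibrin DD(E) protein | Medium: Tris buffer with calcium and detergent, pH 7.8 | Reagent: 0.1 µM fluorescent Tn7 | Compound dosing: Single point at 8.3 µM | Times: 10 min preincubation, 3 h with tracer, room temperature | Detection: Fluorescence polarization of the labelled Tn7 tracer | Controls: Aha-Tn7 high control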
ASAP1 GAP inh: inhibitors of human ASAP1 ArfGAP activity. ASAP1-stimulated ARF1 GTP hydrolysis, GDP FP detection. inhibition, % at 16.5 µM. 360,000 tested, 0.19% active. Q9ULH1; in the data active = inhibition above about 25%;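 also: 0% = vehicle with enzyme and substrate and 100% = no enzyme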
Target sequence (Q9ULH1 325-724 limits assumed): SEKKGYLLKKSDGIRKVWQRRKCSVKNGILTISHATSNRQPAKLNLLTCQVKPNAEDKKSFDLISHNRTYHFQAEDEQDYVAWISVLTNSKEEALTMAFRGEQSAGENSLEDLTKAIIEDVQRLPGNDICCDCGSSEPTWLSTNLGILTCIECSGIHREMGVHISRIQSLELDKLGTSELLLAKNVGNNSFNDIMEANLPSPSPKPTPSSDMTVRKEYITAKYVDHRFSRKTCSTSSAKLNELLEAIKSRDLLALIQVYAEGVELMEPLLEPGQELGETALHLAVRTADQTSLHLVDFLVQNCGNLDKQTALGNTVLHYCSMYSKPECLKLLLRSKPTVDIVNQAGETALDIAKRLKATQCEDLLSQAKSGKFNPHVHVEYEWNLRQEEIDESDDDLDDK
DDE Tn6 FP inh: disrupts Tn6 cyclic peptide binding to fibrin D-Dimer-E complex | P02675 | Fibrin DD(E) TRITC-Tn6 fluorescence polarization displacement | inhibition, % at 8.3 µM | 370,000 tested, 0.21% active | AID 720509;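 active = inhibition above a per-campaign cutoff: mean of compounds within control limits plus 3 SD, cut at about 15% in these data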;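 also: 0% = median of all compound wells on the plate and 100% = blocking peptide control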
Tn6 DDE ctr: DD(E)-Tn6 binding inhibition, counter-screen. Fibrin DD(E), TRITC-Tn6 fluorescence polarization displacement; 0% = median of compound wells, not DMSO. AID 720621. inhibition, % at 8.3 µM. 680 tested, 2% active. shares compounds with DDE Tn6 FP inh;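 active = inhibition above the mean of test compounds lying between the control limits plus 3 SD of those, cut at about 14% in these data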;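 also: 0% = median of compound wells and 100% = wells with Aha-Tn7 blocking peptide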
Tn6 DDE conf: confirmation of inhibitors of Tn6 binding to human fibrin DD(E); shares compounds with DDE Tn6 FP inh; FP displacement of TRITC-Tn6 peptide from DD(E); 0% = per-plate median of test wells; inhibition, % at 8.3 µM; 680 tested, 10% active; AID 720631;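 active = inhibition above the mean of compounds lying within the control limits plus 3 SD, cut at about 16% in these data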;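 also: 100% = high control wells holding a competing inhibitor peptide at 10 µM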
* hit, by the source's call; . = no result given; + = active, no number.

SMILES	ARFGAP1 inh	Tn7 DDE FP	ASAP1 GAP inh	DDE Tn6 FP inh	Tn6 DDE ctr	Tn6 DDE conf
Oc1cc2c(cc1O)C1c3ccc(O)c(O)c3OCC1(O)C2 (stereo unspecified)	-3.3	-3.6	8.8	33.4*	-4.5	20.7*
NC(=O)c1cc(-c2csc(NCCc3ccccc3)n2)ccc1O	0.6	-0.3	-3.3	-2.2	.	.
O=C(Nc1cccc(-c2cnc3ccccc3n2)c1)c1ccccc1	7.4	1.1	4.3	10.6	.	.
Cc1ccc(OCCOc2ccc(Cl)cc2Cl)c(Br)n1	.	3.5	.	-6.3	.	.
Cc1cccc(NS(=O)(=O)c2ccc3[nH]c(=O)cc(C(=O)OC(C)C(=O)Nc4ccc([N+](=O)[O-])cc4)c3c2)c1 (stereo unspecified)	14.2	-3.7	4.0	49.6*	7.7	-2.9
Cc1ccc(-c2cc(C(=O)NN=Cc3cccc(OCc4ccccc4)c3)[nH]n2)cc1C	.	-6.1	.	20.4*	7.9	16.4*
Cc1cc(C)cc(C(=O)OCCN(C)C2CN(Cc3cn(Cc4ccccc4C(F)(F)F)nn3)S(=O)(=O)C2)c1 (stereo unspecified)	.	4.9	.	-1.2	.	.
COc1ccc(C=NNC(=O)c2cc(-c3ccc(C)c(C)c3)n[nH]2)cc1OCc1ccccc1	.	-5.5	.	16.3*	1.9	2.1
COc1ccccc1-c1cc(NC=O)c2ncc(-c3cccc(C(F)(F)F)c3)n2c1	-0.9	2.9	0.0	3.1	.	.
C#CCN(C)S(=O)(=O)c1ccc(N2CCCC2)cc1Br	.	4.1	.	-4.0	.	.
C(#Cc1ccccc1)C[N+]1(CC#Cc2ccccc2)CCCC1	0.2	-2.7	0.7	2.8	.	.
Cc1ccc(-c2cc(C(=O)NN=Cc3cccc(Oc4ccccc4)c3)[nH]n2)cc1C	.	0.8	.	19.1*	3.9	-0.1
Cc1cc2cc(CNC(=O)c3ccc(S(=O)(=O)N4CCOCC4)cc3)ccc2n1C	1.1	2.5	0.4	52.9*	5.3	19.2*
O=C(NCCO)[C@H](Cc1ccccc1)NC1(C(=O)NCCc2c[nH]c3ccccc23)CCCCC1	.	2.2	.	4.9	.	.
O=C(NCCC1CCCCN1S(=O)(=O)c1ccccc1)C(=O)Nc1ccc(F)cc1 (stereo unspecified)	12.6	-0.8	-5.2	1.1	.	.
Cc1cc2cc(CNC(=O)c3ccc(S(=O)(=O)N4CCCCC4)cc3)ccc2[nH]1	13.8	-10.4	21.3	18.3*	4.8	-5.3
COc1cc(/C=N/NC(=O)c2cc3c(ccc4ccccc43)o2)cc(OC)c1O	-5.8	2.1	3.7	-16.5	.	.
CC(C)=CCC[C@@]1(C(=O)O)[C@H]2CC=C(CO)[C@@H]1CC/C(C)=C/CC/C(C)=C/C2	.	5.3	.	1.3	.	.
S=c1[nH]nc(Cc2cccs2)n1-c1cccc2ccccc12	4.3	7.2	-9.9	6.5	.	.
Cc1c(C(=O)c2no[n+]([O-])c2C(=O)c2cnn(C)c2C)cnn1C	-0.1	-12.4	1.9	16.1*	-11.3	2.2
O=C(c1cccs1)C1CCN(c2ncnc3sccc23)CC1	.	0.0	.	-6.0	.	.
Cc1ccc2nc(SCC(=O)NC3CCCC3)nc(=O)n2c1	16.4	-3.7	13.9	-5.9	.	.
CC1=C2NC(N)=[N+](Cc3ccc4c(c3)OCO4)CC2n2c(=O)n(-c3ccccc3)c(=O)n2C1 (stereo unspecified)	.	4.8	.	-1.8	.	.
O=C(CSc1nnc(Cc2cccs2)n1-c1ccc(Cl)cc1)Nc1ccc(OCc2ccccc2)cc1	.	7.8	.	1.7	.	.
Cc1cc2cc(CNC(=O)c3ccc(S(=O)(=O)N(C)C)cc3)ccc2n1C	11.2	-1.5	-5.8	65.4*	5.0	14.2
CC(COc1cccc(F)c1)CN1CCC(C(O)(c2ccccc2)c2ccccc2)CC1 (stereo unspecified)	.	-7.0	.	-7.5	.	.
O=C(O)c1ccccc1-c1c2cc(I)c(=O)c(I)c-2oc2c(I)c(O)c(I)cc12	-56.5	-98.5	-21.8	+	-156.1	93.2*
O=c1ccc2nc3ccccc3sc-2c1	0.1	-2.8	4.8	19.6*	-5.8	14.7
Cc1nnc2n(-c3ccccc3)c(=O)c3c4c(sc3n12)CC(C)CC4 (stereo unspecified)	-5.5	1.8	0.8	-2.6	.	.
